SIRT5 block: sirtuin-5 (human) deacylase inhibition; 330,000 tested, 1.1% active; inhibition, % at 15 µM; Q9NXA8; AID 652115; Purified SirT5, succinyl-peptide AMC, trypsin-coupled fluorescence; in the data active = inhibition above about 15%
UCH37 inh: blocks the human deubiquitinase UCH37; Q9Y5K5; purified proteasome/UCH37, Ub-AMC cleavage fluorescence; inhibition, % (test concentration not listed); 330,000 tested, 0.33% active;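 active = mean inhibition over replicate wells above about 20%, limit read from the data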;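 also: 0% = compound-free wells with enzyme and 100% = wells lacking proteasome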
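Assay system: Proteasome-bound UCH37. Buffer or medium: pH 7.4 Tris-HCl (50 mM) with ovalbumin, ATP-MgCl2, DTT. Incubation: 30 min preincubation with enzyme, 25 min cleavage at room temperature. Measured by: fluorescence, ex 355 nm, em 460 nm. Read-out basis: percent inhibition. Control set: wells without proteasome as full block, compound-free enzyme plus substrate as uninhibited.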
NSD2 inh: NSD2 (human) methyltransferase inhibition; AID 743445; NSD2 peptide methylation, AlphaScreen, 120 min; O96028; inhibition, % at 12.5 µM; 310,000 tested, 0.54% active; in the data active = inhibition above about 50%
FGF22 binding: binders of recombinant human FGF22 by thermal shift | SYPRO orange fluorescence; percent of sucrose octasulfate shift, DMSO zero | activity (Tm shift, normalised), % at 9.99 µM | 340,000 tested, 1.5% active;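 active = mean Tm shift, scaled 0 neutral to 100 positive control, at about 1.3% or above, every replicate too, limit read from the data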
CASP6 VEID inh: caspase-6 (human) enzyme inhibition; P55212; purified caspase-6, Z-VEID-R110 cleavage fluorescence; inhibition, % at 12.5 µM; 350,000 tested, 0.53% active;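 active = mean inhibition across replicates at least about 35%, with every replicate also reaching that limit, limit read from the data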;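 also: 0% = median of neutral control wells and 100% = no fluorescence left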
* marks the source's active call; other numbers are inactive results; . = no result given. Hits are enriched below; roughly 2.6% of the tested compounds scored in any of these assays.

SMILES	SIRT5 block	UCH37 inh	NSD2 inh	FGF22 binding	CASP6 VEID inh
CO[C@@H]1CN(C)C(=O)c2ccc(NS(C)(=O)=O)cc2OC[C@H](C)N(CC2CCCCC2)C[C@@H]1C	-7.0	.	.	-0.2	-2.3
O=C(O)c1cccc(-n2cccc2C=NO)c1	.	2.1	.	.	.
CC1CCCC(NC(=O)COC(=O)CCSc2ccccc2)C1C (configuration not stated)	15.9*	4.5	3.7	0.1	0.3
O=C(Cc1ccc(Cl)cc1)Nc1ccc(CN2CCCCC2)cc1	79.6*	5.4	-0.1	-0.1	-0.3
Cc1ccc(-c2csc(NC(=O)c3cccc(C)c3)c2C(=O)O)cc1	2.6	-1.3	2.0	-0.2	-1.0
Cc1nnc(SCC2=C(C(=O)O)N3C(=O)C(NC(=O)Cn4nc(C(F)F)c(Cl)c4C)C3SC2)s1 (configuration not stated)	-4.5	2.7	1.2	43.0*	31.5
Cc1cccc(COC[C@H](Cc2ccccc2)N2CCN(C(=O)c3cc(Cl)cc(Cl)c3)CCC2=O)c1	40.9*	.	.	-0.4	-1.7
C/C(=N\NC(=O)COc1ccc(C)cc1[N+](=O)[O-])c1cccs1	-3.4	.	3.9	-0.1	-0.5
O=C(NCCc1ccc(Cl)cc1)c1ccc2nc[nH]c2c1	-1.4	0.4	0.5	43.1*	4.6
COc1ccc(/C(O)=C2/C(=O)C(=O)N(CCCN3CCOCC3)C2c2ccc(OC)cc2)cc1 (configuration not stated)	81.4*	8.2	.	-0.2	3.5
C[C@@H]1CCCCO[C@@H](CN(C)Cc2ccc3c(c2)OCO3)[C@@H](C)CN([C@@H](C)CO)C(=O)c2cc(NC(=O)c3ccccc3)ccc2O1	5.4	.	.	0.0	1.3
C[C@@H]1CCCCO[C@H](CN(C)S(=O)(=O)c2ccc(Cl)cc2)[C@@H](C)CN([C@@H](C)CO)C(=O)c2cc(NS(=O)(=O)c3ccc(Cl)cc3)ccc2O1	11.0	.	.	-0.2	-0.8
O=C(CN1CCCCC1)Nc1ccc(S(=O)(=O)c2ccc(NC(=O)CN3CCCCC3)cc2)cc1	.	4.3	-0.6	43.7*	1.1
C[C@@H]1CCCCO[C@@H](CN(C)S(=O)(=O)c2ccc(F)cc2)[C@H](C)CN([C@H](C)CO)C(=O)c2cc(NS(=O)(=O)c3ccccc3)ccc2O1	15.9*	.	.	0.3	0.3
CO[C@@H]1CN(C)C(=O)c2cc(NS(=O)(=O)c3ccc(C)cc3)ccc2OC[C@@H](C)N(Cc2nccs2)C[C@H]1C	1.3	.	.	.	-1.5
Cc1cc(C)c(NC(=O)c2cc(C(=O)O)ccc2C(=O)O)c([N+](=O)[O-])c1	2.1	46.6*	.	0.2	-0.5
Cc1ccc(NC(=O)CCC(=O)NNC(=O)C(C)(C)C)c(C)c1	-2.2	5.0	-9.5	0.0	4.1
CCN(CC)CCNC(=O)CCN1N=C(c2ccccc2)CCC1=O	25.9*	1.8	5.2	-0.2	.
CCOC(=O)N1CCN(Cc2c(NC(=O)c3ccco3)sc(C)c2C)CC1	-3.6	1.2	-1.5	43.6*	-1.6
Cc1noc(C)c1S(=O)(=O)Nc1ccc2c(c1)CC(=O)N([C@H](C)CO)C[C@H](C)[C@@H](CN(C)C(=O)Nc1ccc(C(F)(F)F)cc1)O2	-0.7	.	.	-0.3	-1.8
CC(=O)Nc1ccc(N2C(=O)CSC2c2ccccc2)cc1 (configuration not stated)	10.8	-0.1	0.7	0.0	-0.7
COc1ccc([Si](C)(C)[C@H]2[C@H](CCO)O[C@@]3(C(=O)N(Cc4ccccc4)c4ccc(N5CCC5=O)cc43)[C@@H]2C)cc1	17.3*	.	.	-0.6	3.1
CC(=O)Nc1cccc(C(=O)NN=Cc2c[nH]c3ccccc23)c1	.	2.9	.	.	.
CC1(C)OC2CC3C4CC(F)C5=CC(=O)C=CC5(C)C4(F)C(O)CC3(C)C2(C(=O)CO)O1 (configuration not stated)	17.5*	3.8	-9.0	-0.6	-1.1
COc1cc(C=c2c3ccccc3n3c2cc(-c2ccccc2)[n+]3C)cc(OC)c1OC	-0.3	.	.	-0.5	96.3*
SMILES	SIRT5 block	UCH37 inh	NSD2 inh	FGF22 binding	CASP6 VEID inh
Cc1c(/C=N/NC(=O)c2cccnc2)cc(C#N)n1C	-1.4	.	-5.4	43.2*	-3.8
COc1cccc2c1OCC(CN1CCN(CCC(C)C)C(CCO)C1)=C2 (configuration not stated)	-8.3	5.0	-0.8	43.2*	-5.5
O=C(CN1CCN(S(=O)(=O)c2ccc(Cl)cc2)CC1)c1ccc(O)c(O)c1	.	5.5	121.3*	.	.
COc1ccc(C)cc1NCc1ccc([N+](=O)[O-])cc1	-4.0	1.7	17.7	-0.4	2.1
Cc1ccc(S(=O)(=O)N2CCN(CC(=O)NN=Cc3ccccn3)CC2)cc1	.	2.4	.	.	.
CN(C)CC(=O)Nc1ccc2c(c1)[C@H]1C[C@@H](CC(=O)N(C)C)O[C@@H](CO)[C@H]1O2	0.0	.	.	-0.2	1.8
COc1cccc(CN2CCN(CCc3ccccc3)C(CCO)C2)c1OC (configuration not stated)	-2.6	0.3	3.2	44.0*	1.3
O=C(c1ccccn1)N1C[C@@H]2[C@H](c3ccccc31)[C@@H](CO)N2C(=O)C1CCOCC1	-4.4	.	.	-0.5	2.6
CCCCCCn1c(=O)n2n(c1=O)C[C@]1(OC(=O)Nc3c(C)noc3C)CN(S(=O)(=O)c3ccc(C)cc3)C[C@]1(O)C2	.	.	.	43.1*	-3.0
CN(C)CC(=O)N1CC[C@@H]2[C@H]1c1cc(-c3ccccc3F)ccc1N(C)[C@@H]2CO	.	.	.	0.4	.
CCCNC(=O)c1onc(CSc2ccc(F)cc2)c1C(=O)NCC1CC1	.	-0.9	.	0.0	-0.7
C[C@H](CO)N1C[C@H](C)[C@@H](CN(C)C(=O)c2ccncc2)OCCCC[C@H](C)Oc2ccc(NS(=O)(=O)c3ccc(Cl)cc3)cc2C1=O	2.4	.	.	-0.3	-1.3
Cc1cc(/C=N/NC(=O)c2ccsc2)c(C)n1-c1cnccn1	2.2	.	-3.3	43.7*	4.3
C/C=C/c1ccc2c(c1)O[C@H](CN(C)C(=O)Nc1ccc(C(F)(F)F)cc1)[C@H](C)CN([C@H](C)CO)S2(=O)=O	11.7	.	.	1.8*	-1.4
CO[C@@H]1CC[C@@H]2CCOc3c(C#N)cccc3C(=O)N(C)C[C@@H](C)C(=O)N(C)C[C@H]1O2	-0.1	.	.	-0.1	-2.9
CCC(=O)Nc1ccc2c(c1)C(=O)N(C)[C@H]1CC[C@@H](CC(=O)N3CCc4ccccc4C3)O[C@@H]1CO2	-3.9	.	.	-0.1	2.0
O=[N+]([O-])c1cc2oc3c(c2c(C=NCc2ccncc2)c1O)CCCC3	.	16.3	64.7*	.	.
O=C(NCCCn1ccnc1)c1ccc(NS(=O)(=O)c2ccc(Cl)c(Cl)c2)cc1	20.3*	5.4	1.8	-0.2	-17.0
O=C(CCNc1n[nH]c(=O)[nH]c1=O)N/N=C/c1ccccc1Br	0.9	.	-4.8	43.6*	0.2
CC12CCC(C(=O)O)(c3nc4cc([N+](=O)[O-])ccc4nc31)C2(C)C (configuration not stated)	-4.4	6.6	-1.4	0.5	9.5
C[C@H](CO)N1C[C@H](C)[C@@H](CN(C)Cc2ccc(C(=O)Nc3ccccc3N)cc2)Oc2ccc(NC(=O)Cc3cn(C)c4ccccc34)cc2CC1=O	4.2	.	.	0.1	1.2
N#C/C(=C/c1cccn1-c1cccc(C(=O)O)c1)c1ccc(Cl)cc1	5.9	.	.	43.6*	84.1*
C[C@@H]1CN([C@H](C)CO)S(=O)(=O)c2ccc(C#CC3CCCC3)cc2O[C@H]1CN(C)C(=O)Nc1cc(F)ccc1F	15.1*	.	.	-0.2	2.1
O=C(N[C@H]1CC[C@@H](CCn2cc(-c3ccccc3)nn2)O[C@H]1CO)c1ccccc1F	0.5	.	.	0.0	2.4

Bioassay records (PubChem)
